In brackets after ≈: the same amount, converted by molar mass. Activity calls are given as the source filed them. The calls are words filed in the database; no cut-off is given here.
Key:
[1] = species: Danio rerio; test: Toxicity in zebrafish larva measured at 4 days postfertilization; type: organism-based; conditions: in vivo, 96 h
In short: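 Transgenic fabp10a:DsRed2 larvae raised at 28.5 °C (14 h light/10 h dark), sorted for liver fluorescence at 3 dpf and exposed to compounds, 10 larvae per well; general and heart toxicity checked at 4 dpf to set maximum-tolerated concentration.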

[2] = Inhibition of Plasmodium falciparum FabG using acetoacetyl-CoA as substrate
[3] = species: Danio rerio; test: Hepatotoxicity in zebrafish larva expressing fabp10a:DsRed2 assessed as change in liver size at 0.3 uM measured at 6 days postfertilization by fluorescence microscopic analysis; type: toxicity, organism-based; conditions: in vivo, 144 h
In short: (§1)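 Transgenic fabp10a:DsRed2 zebrafish were raised at 28.5 °C on a 14 h light/10 h dark cycle. Larvae were sorted at 3 dpf for liver fluorescence and exposed to compounds at 10 per well, with 1% DMSO controls. General and heart toxicity were checked at 4 dpf, dosing went up to the maximum-tolerated concentration, and five liver phenotypes were scored at 6 dpf by fluorescence microscopy.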

[4] = system: Escherichia coli; test: Antibacterial activity against Escherichia coli ATCC 8739; type: functional, organism-based; conditions: ATCC 8739, ATCC 8739
In short: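 E. coli ATCC 8739 whole cells tested in triplicate by a previously reported method. Compounds were fully solubilized beforehand, with brief agitation or sonication used for DMSO solutions at high test concentrations (>120 μM).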

[5] = system: Plasmodium berghei; test: Antiplasmodial activity against liver stage of Plasmodium berghei ANKA expressing GFP infected in human Huh7.5 cells assessed as reduction in PB18S gene expression after 48 hrs by qRT-PCR analysis; type: functional, organism-based; conditions: Huh-7, 48 h
In short: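 HuH7.5 cells infected with freshly dissected P. berghei GFP sporozoites (30 000 per 60 000 cells); 48 h culture with compounds (10 to 100 μM) at 37 °C, media changed every 24 h. Total RNA extracted, DNase treated; PB18S expression normalized to DMSO controls; IC50 estimated; atovaquone positive control.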

[6] = target: T1, Enoyl-[acyl-carrier-protein] reductase [NADH] FabI (Escherichia coli K-12, UniProt P0AEK4); test: Inhibition of Escherichia coli FabI using 2-dodecenoyl-CoA as substrate at pH 8
T1 sequence (P0AEK4 whole entry): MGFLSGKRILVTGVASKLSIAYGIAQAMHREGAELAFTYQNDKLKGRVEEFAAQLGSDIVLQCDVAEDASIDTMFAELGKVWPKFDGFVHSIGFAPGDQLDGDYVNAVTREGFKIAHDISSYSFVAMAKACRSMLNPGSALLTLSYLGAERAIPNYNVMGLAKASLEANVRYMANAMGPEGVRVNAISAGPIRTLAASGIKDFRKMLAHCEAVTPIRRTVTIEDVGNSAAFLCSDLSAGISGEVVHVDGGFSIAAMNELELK

[7] = Inhibition of Mycobacterium tuberculosis FabI using 2-dodecenoyl-CoA as substrate at pH 6.8
[8] = system: Plasmodium berghei; test: Antiplasmodial activity against liver stage of Plasmodium berghei ANKA expressing GFP infected in human Huh7.5 cells assessed as decrease in size at 1 uM after 48 hrs by immunofluorescence analysis; type: functional, organism-based; conditions: Huh-7
In short: (§2)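 HuH7.5 cells (50 000/well, chambered slides) were infected with 33 000 freshly dissected P. berghei GFP sporozoites and incubated 48 h with compound or 0.1% DMSO. Cells were fixed in 10% neutral buffered formalin and stained with mouse anti-Plasmodium HSP70 (FITC) plus Hoechst. Parasite size was imaged by fluorescence microscopy with a 40× objective.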

[9] = Cytotoxicity against human Huh7.5 cells after 24 hrs by Cell-titerGlo luminescence assay; type: cell-based; conditions: Huh-7, 24 h
In short: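 HuH7.5 human hepatoma cells (30 000/well) in advanced DMEM complete medium were exposed to compounds for 24 h, or to 0.1% DMSO as reference. Viability was read by CellTiter-Glo luminescence.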

[10] = Inhibition of Plasmodium falciparum FabI using crotonoyl-CoA as substrate preincubated for 10 mins prior to substrate addition
[11] = Inhibition of Plasmodium falciparum FabZ using crotonoyl-CoA as substrate preincubated for 10 mins prior to substrate addition
[12] = system: Plasmodium berghei; test: Antiplasmodial activity against liver stage of Plasmodium berghei ANKA expressing GFP infected in human Huh7.5 cells assessed as decrease in size at 10 uM after 48 hrs by immunofluorescence analysis; type: functional, organism-based; conditions: Huh-7; in short: as §2
[13] = system: Mycobacterium tuberculosis; test: Antimycobacterial activity against Mycobacterium tuberculosis ATCC 27294; type: functional
[14] = Inhibition of Staphylococcus aureus FabI using dodecenoyl ACP at pH 7.8
[15] = species: Danio rerio; test: Hepatotoxicity in zebrafish larva expressing fabp10a:DsRed2 assessed as reduction in liver size at 60.2 uM measured at 6 days postfertilization by fluorescence microscopic analysis; type: toxicity, organism-based; conditions: in vivo, 144 h; in short: as §1
[16] = system: Plasmodium falciparum; test: Antiplasmodial activity against blood stage of chloroquine and pyrimethamine-resistant Plasmodium falciparum K1 after 48 hrs by [3H]-hypoxanthine incorporation assay; type: functional, organism-based
In short: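 0.4% parasitemia in assay medium with 15 μM hypoxanthine; compounds incubated 48 h before 3H-hypoxanthine added; run in duplicate.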

[17] = species: Danio rerio; test: Hepatotoxicity in zebrafish larva expressing fabp10a:DsRed2 assessed as change in liver size at 3.6 to 60.2 uM measured at 6 days postfertilization by fluorescence microscopic analysis relative to control; type: toxicity, organism-based; conditions: in vivo, 144 h; in short: as §1
[18] = system: KB; test: Cytotoxicity against human KB cells after 72 hrs by Alamar Blue assay; type: functional, cell-based
[19] = system: Plasmodium berghei; test: microbe, parasite or virus in culture; conditions: Huh-7
[20] = system: Plasmodium; test: Antiplasmodial activity against blood stage of Plasmodium; type: functional
In short: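 P. falciparum K1 (chloroquine/pyrimethamine-resistant) culture with 3H-hypoxanthine incorporation read-out, run in duplicate. Assay medium held 15 μM hypoxanthine, parasitemia 0.4%, and compounds were incubated 48 h before 3H-hypoxanthine was added.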

[21] = system: Plasmodium berghei; test: microbe, parasite or virus in culture; conditions: ANKA, HepG2
[22] = system: Staphylococcus aureus; test: Antibacterial activity against Staphylococcus aureus ATCC 6538; type: functional
In short: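 S. aureus ATCC 6538 whole cells tested in triplicate by a previously reported method. Compounds were fully solubilized beforehand, with brief agitation or sonication for high test concentrations (>120 μM) in DMSO.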

[23] = species: Danio rerio; test: Hepatotoxicity in zebrafish larva expressing fabp10a:DsRed2 assessed as enlargement of liver at 15.5 uM measured at 6 days postfertilization by fluorescence microscopic analysis; type: toxicity, organism-based; conditions: in vivo, 144 h; in short: as §1

| Structure (SMILES) | MTD [1] [µM] | IC50 [2] [µM] | IC50 [4] [µM] | IC50 [5] [µM] | IC50 [6] [µM] | IC50 [9] [µM] | IC50 [10] [µM] | IC50 [11] [µM] | Activity [12] | MIC [13] [µM] | IC50 [14] [µM] | IC50 [16] [µM] | Activity [17] | IC50 [18] [µM] | also measured |
| --- | --- | --- | --- | --- | --- | --- | --- | --- | --- | --- | --- | --- | --- | --- | --- |
| CC(=O)C1=C(O)C=C2Oc3c(C(C)=O)c(O)c(C)c(O)c3[C@@]2(C)C1=O [(+)-USNIC ACID] | 0.3 | > 200 | > 64 | 2.3 | 47 | > 100 | > 200 | > 200 | Active | 15.1 (≈ 5.2 µg/mL) | 190 |  |  |  | Activity [3]: Non-toxic; IC50 [7]: 190 µM; Activity [8]: Active |
| COc1cc(C)c(C(=O)Oc2cc(C)c(C(=O)O)c(O)c2)c(O)c1 [EVERNIC ACID] | 60.2 | > 200 | > 64 | 77.3 | 90 | > 100 | 36.1 | 10.7 | inactive |  | 170 | 142 | >= 40% | 190 | Activity [15]: Toxic |
| COc1cc(NC(C)CCCN)c2ncccc2c1 (centres undefined) [PRIMAQUINE] |  |  |  |  |  |  |  |  |  |  |  |  |  |  | IC50 [19]: 7.5 µM; IC50 [20]: 1.4 µM; IC50 [21]: 7.5 µM |
| COc1cc(C(=O)O)c2c(c1C)OC(=O)c1c(C)cc(O)c(C=O)c1O2 [PSOROMIC ACID] | 3.6 | 183 | > 64 | 31.6 | > 200 | > 100 | 71.4 | 35.2 | inactive | 123 (≈ 44 µg/mL) | > 200 | 29.2 | >= 40% | 31.6 |  |
| COC(=O)/C(=C1/OC(=O)C(c2ccccc2)=C1O)c1ccccc1 [VULPINIC ACID] | 15.5 | > 200 | > 64 | 10.2 | 84 | > 100 | > 140 | 20.5 | Active |  | 90 | 48.5 | >= 40% |  | MIC [22]: 32 µM (≈ 10.3 µg/mL); Activity [23]: Toxic |
